Source: the RNAGym collection of RNA variant scans (doi:10.1038/s41586-018-0170-7)

B1: tRNA (parent)
chain: GUUCCGUUGGCGUAAUGGUAACGCGUCUCCCUCCUAAGGAGAAGACUGCGGGUUCGAGUCCCGUACGGAACG

Variants of: B1
Assay: yeast fitness, log relative to wild type (ln ratio); higher = fitter; tRNA-Arg(CCU), competitive growth, 37 C, 1 M NaCl
Summary of the method: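 BY4742 cells without the chromosomal tRNA-Arg(CCU) gene carried a combinatorial variant library on a HIS3 centromeric plasmid, from two independent transformations. After 4 generations in SC-HIS at 30 °C, pools spent ~6.5 generations (~26.5 h) in SC-HIS 1M NaCl at 37 °C, giving three outputs per input, and 125 bp paired-end Illumina reads counted the variants. Fitness is the natural log of each genotype's generations over the wild type's, with generations taken as OD-scaled log2 output/input frequency weighted by inverse variance across replicates.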

Variant | yeast fitness (ln)
G1A U2G G6U C27U A43C C66U A69G C71U | -0.764
C27U C66A C71U | -0.117
U2C G6A C27U C66U A70U | -0.203
G6A C46U C66U A70U C71U | -0.423
G1A C27U A43C C46U A69G | -0.116
G1A U2C G6U A43C A70G C71U | -0.198
C27U C46U C66A C71U | -0.0951
G1A U2G G6A C27U A43C C46U A69G A70G | -0.382
G1A U2G G6A C27U A43C C46U A69G A70U | -0.279
G6A C27U A43C C46U C66U A69G A70U | -0.306
U2C G6A C27U A43C C46U A69G A70G C71U | -0.13
G6U C27U A70U | -0.208
U2C A43C C66U A70G C71U | -0.346
G1A G6U C27U C46U C66A A69G A70U C71U | -0.37
U2C G6A C27U C46U A69G A70G | -0.236
G1A U2G C27U A43C C46U A69G A70U C71U | -0.399
U2G G6U A43C C46U C66A A69G A70U C71U | -0.313
U2G G6A A43C C66U A70G C71U | -0.186
C66A A70G | -0.0114
G1A G6A C27U C66U | -0.283
G6A C27U A43C C66U A70U C71U | -0.441

Variant | yeast fitness (ln)
G1A U2C C27U A43C C46U C66U A69G A70U | -0.218
G1A U2C C27U A43C C46U C66U A69G A70G | -0.112
G1A U2G G6A C46U C66U | -0.13
G1A U2C A43C C46U A69G C71U | -0.175
U2G A70U C71U | -0.017
G6U A43C C66A A69G | -0.0712
G1A G6U C27U A43C C46U C66U C71U | -0.364
G6A C27U A43C C46U C66U | -0.0283
G6A C27U A43C C46U C66A | -0.269
G1A U2C G6U C27U A43C C66A A70G C71U | -0.0539
U2C G6A C27U A43C C46U C66U A69G A70U C71U | -0.32
U2G G6A C46U A70U | 0.00257
G1A G6A C46U C66U A69G A70G C71U | -0.0914
G1A G6A C27U C46U A69G C71U | -0.238
G1A U2C C46U C66A A70G C71U | -0.124
U2G C27U A43C A70U C71U | -0.235
G1A G6A C27U C46U C66A A70G C71U | -0.269
G6U A43C C46U C66U A70G C71U | -0.295
U2G G6A C46U C66A A70U | -0.059
U2G C27U A43C C66U A69G A70U C71U | -0.42
U2G G6U C27U C66A A70G C71U | -0.239

Variant | yeast fitness (ln)
G1A U2C A43C C46U C66A A70G C71U | -0.0667
U2C G6A C27U A43C C46U A70G | -0.133
U2C G6A C27U A43C C46U A70U | -0.0327
G1A U2C C27U A69G A70G | -0.209
U2G G6U C27U C46U A70G | -0.156
G1A U2G G6A A43C C46U C66U A70U | -0.306
G1A U2G G6U A43C C46U C66U A69G A70G | -0.365
G1A U2G G6U A43C C46U C66U A69G A70U | -0.299
G6U A43C C46U C66A A70G | -0.0224
U2G C27U A43C A70U | -0.0184
G1A G6U A43C A69G A70G C71U | -0.398
U2C G6U C27U | -0.0654
G1A U2C G6U A43C C66U A70U | -0.295
U2C A43C A69G A70U C71U | -0.32
U2C G6A A70U | -0.0455
G6U C27U A69G A70U | -0.214
G1A G6U C27U A43C C46U | -0.258
G1A G6U C27U A43C A69G A70U C71U | -0.58
U2G G6U A70G | -0.0649
G6U C46U C66U | -0.0169
G1A A43C C46U C66U A69G A70U C71U | -0.469

Variant | yeast fitness (ln)
G6U C46U A69G A70G C71U | -0.253
U2G G6A C27U C46U C71U | -0.128
U2G C66A A69G A70G | -0.148
G1A G6A A43C C46U C71U | -0.145
U2C G6A C27U C66U A70U C71U | -0.212
G1A A43C C46U C66U A70G C71U | -0.192
U2C G6A C46U A69G A70U C71U | -0.183
G1A G6U A43C C46U C66A A70U | -0.242
G1A G6A C46U A69G A70G | -0.123
G1A U2G A43C A69G C71U | -0.219
U2C G6U C66A A69G A70G C71U | -0.00896
G6U C27U C46U C66U A69G A70U C71U | -0.51
U2G C27U A43C C46U A70G C71U | -0.115
U2C G6U C27U A70G | -0.185
U2C G6U C27U A43C C66A A70U C71U | -0.272
G1A U2G G6A C46U C71U | -0.247
U2C G6U C66U A70G C71U | -0.0593
U2C G6A A43C C46U | -0.0201
G6A C46U C66U | 0.00319
U2G G6U C27U C46U C66U A70U C71U | -0.312
G1A G6U C27U C66U A69G A70G C71U | -0.386
